{"data": "Experimental data collected from several papers", "CNR1": "Cannabinoid receptor 1 (CNR1, Homo sapiens, UniProt P21554)", "PFF0160c": "Dihydroorotate dehydrogenase (quinone), mitochondrial (PFF0160c, Plasmodium falciparum, UniProt Q08210)", "OPRK1": "Kappa-type opioid receptor (OPRK1, Homo sapiens, UniProt P41145)", "note": "Lines come from different studies, so protocols differ."}
{"SMILES": "CCCCCn1c(O)c(N=NC(=O)c2ccccc2)c2ccccc21", "target": "CNR1", "assay": "β-arrestin recruitment, agonist", "quantity": "EC50", "result": "780 nM"}
{"SMILES": "Cn1nc2c(=O)n(C3CC3)ncc2c1[C@](O)(c1ccc(C(F)(F)F)c(Cl)c1)C(F)(F)F", "target": "PFF0160c", "assay": "enzyme activity, inhibitor", "quantity": "IC50", "result": "7.94 nM"}
{"SMILES": "C=CCCCn1c(O)c(N=NC(=O)c2ccccc2)c2ccccc21", "target": "CNR1", "assay": "β-arrestin recruitment, agonist", "quantity": "EC50", "result": "1040 nM"}
{"SMILES": "Brc1ccc2c(c1)C(c1ccccn1)=NCc1c(-c3cnco3)ncn1-2", "target": "OPRK1", "assay": "ligand displacement, radioligand", "quantity": "Ki", "result": "2100 nM"}
{"SMILES": "CC(=O)S(=O)(=O)c1ccc(C(=O)N[C@H]2CC[C@@]3(O)[C@H]4Cc5ccc(O)c6c5[C@@]3(CCN4CC3CC3)[C@H]2O6)s1", "target": "OPRK1", "assay": "ligand displacement, radioligand", "setting": "cell membranes", "quantity": "Ki", "result": "1.64 nM"}
{"SMILES": "COC(=O)[C@@H](NC(=O)c1nn(Cc2ccc(F)cc2)c2ccccc12)C(C)C", "target": "CNR1", "assay": "G protein activation, agonist", "quantity": "EC50", "result": "~4 nM"}
{"SMILES": "Cn1nc2c(=O)n(C3CC3)cc(C3CC3)c2c1Cc1ccc(C(F)(F)F)nc1", "target": "PFF0160c", "assay": "enzyme activity, inhibitor", "quantity": "IC50", "result": "39.8 nM"}
{"SMILES": "O=C(N[C@H]1CC[C@@]2(O)[C@H]3Cc4ccc(O)c5c4[C@@]2(CCN3CC2CC2)[C@H]1O5)c1ccc(C(F)(F)F)s1", "target": "OPRK1", "assay": "ligand displacement, radioligand", "setting": "cell membranes", "quantity": "Ki", "result": "2.47 nM"}
{"SMILES": "CC[C@@](O)(c1ccc(F)c(Cl)c1)c1c2ccn(C3CC3)c(=O)c2nn1C", "target": "PFF0160c", "assay": "enzyme activity, inhibitor", "quantity": "IC50", "result": "6.31 nM"}
{"SMILES": "Cc1ccc(C(=O)N[C@H]2CC[C@@]3(O)[C@H]4Cc5ccc(O)c6c5[C@@]3(CCN4CC3CC3)[C@H]2O6)s1", "target": "OPRK1", "assay": "ligand displacement, radioligand", "setting": "cell membranes", "quantity": "Ki", "result": "1.67 nM"}
{"SMILES": "CCCCCc1cc(O)c2c(c1)OC(C)(CCC=C(C)C)C=C2 (stereo not drawn)", "target": "CNR1", "assay": "ligand displacement, radioligand", "quantity": "Ki", "result": "6760 nM"}
{"SMILES": "CCCCCCn1c(O)c(N=NC(=O)c2ccccc2)c2ccccc21", "target": "CNR1", "assay": "ligand displacement, radioligand", "setting": "cell membranes", "quantity": "Ki", "result": "1150 nM"}
{"SMILES": "Cn1nc2c(=O)n(C3CC3)cnc2c1[C@](O)(c1cnc(C(F)(F)F)c(Cl)c1)C1CC1", "target": "PFF0160c", "assay": "enzyme activity, inhibitor", "quantity": "IC50", "result": "20 nM"}
{"SMILES": "CNC(=O)c1ccc(-c2cnn3ccc(C(=O)N(C)c4ccc(Cl)c(C(=O)O)c4)cc23)cc1", "target": "Serine/threonine-protein kinase WNK1 (WNK1, Homo sapiens, UniProt Q9H4A3)", "assay": "enzyme activity, inhibitor", "quantity": "IC50", "result": "> 30000 nM"}
{"SMILES": "N#Cc1ccc(C(=O)N[C@H]2CC[C@@]3(O)[C@H]4Cc5ccc(O)c6c5[C@@]3(CCN4CC3CC3)[C@H]2O6)s1", "target": "OPRK1", "assay": "ligand displacement, radioligand", "setting": "cell membranes", "quantity": "Ki", "result": "3.61 nM"}
